OX1R antag-1 – antagonists of human orexin 1 receptor (OX1R); OX1R-expressing cells, FRET antagonist read-out; inhibition, % at 6.6 µM; 1.8% of 330,000 active; AID 485270, 2010; in the data active means inhibition mostly above about 38%, no sharp cut-off; inactive means mostly below about 40%
TAAR1 ag – human TAAR1 agonists, primary screen, Fluo-8 calcium fluorescence, CHO RD-HGA16 cells. vehicle wells 0%, saturating PEA agonist 100%. activation, % at 3 µM. 0.99% of 360,000 active. AID 624467, 2012;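 active means activation above the mean activation of all test compounds in the run plus 3 SD, cut at about 38% in these data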
Target sequence (Q96RJ0 whole entry, looked up): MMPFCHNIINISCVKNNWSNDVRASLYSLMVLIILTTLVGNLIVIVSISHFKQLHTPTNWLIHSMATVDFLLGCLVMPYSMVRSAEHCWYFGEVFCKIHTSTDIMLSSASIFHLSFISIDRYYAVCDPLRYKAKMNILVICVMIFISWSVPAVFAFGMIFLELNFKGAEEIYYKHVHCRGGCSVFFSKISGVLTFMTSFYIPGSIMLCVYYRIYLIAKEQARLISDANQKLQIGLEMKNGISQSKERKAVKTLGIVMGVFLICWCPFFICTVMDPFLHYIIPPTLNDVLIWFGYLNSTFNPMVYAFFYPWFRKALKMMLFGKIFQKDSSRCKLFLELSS
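test system = CHO RD-HGA16 cells carrying human TAAR1 plus Gα16 | schedule = 17-24 h seeding, 75 min 37 °C dye, 30 min RT | compound dosing = 3 µM single concentration | control set = DMSO and PEA EC100 | replicates = n 1 | signal = Fluo-8 fluorescence, 5 s baseline then 140 s kinetic read | measure = percent activation vs PEA EC100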
CHO parental Ca – ATP-evoked calcium signal inhibitors, parental CHO, primary screen, counter-screen for OX1R antagonist project, cell-based, fluorescence, Fluo-8 calcium dye; parental CHO-K1, ATP-induced calcium, Fluo-8 fluorescence; inhibition, % at 5.6 µM; 0.63% of 330,000 active; AID 463079, 2010;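 active means inhibition above that plate's mean sample inhibition plus 3 SD, cut at about 26% in these data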
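Assay system – parental CHO cells · Reagent – ATP stimulus · Detection – intracellular calcium via Fluo-8 no-wash fluorescent dye · Evaluation – percent inhibition of ATP-evoked calcium rise, normalized to controls · Controls – ATP wells versus no-ATP DMSO wells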
OX1R antag-2 – OX1R (HCRTR1) antagonists, primary screen, fluorescence, CHO/OX1R cells, Fluo-8 calcium, orexin A; Orexin/Hypocretin receptor type 1 (Homo sapiens), O43613; Fluo-8 calcium fluorescence; inhibition, % at 5 µM; 0.43% of 330,000 active; AID 434989, 2010;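 active means inhibition above its plate's threshold, mean inhibition of all tested compounds on the plate plus 3 SD, cut at about 37% in these data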
TAAR1 antagonist – human TAAR1 antagonists, primary screen, Fluo-8 calcium fluorescence, CHO RD-HGA16 cells | Trace amine-associated receptor 1 (Homo sapiens), Q96RJ0 | antagonist | inhibition, % at 3 µM | 1.5% of 360,000 active;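 active means inhibition above a per-plate cutoff, the mean inhibition of test compounds on that plate plus 3 SD, cut at about 49% in these data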
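Material: CHO RD-HGA16 cells bearing hTAAR1; compound dosing: one-point dosing, 3 µM nominal final; schedule: dye loading 75 min at 37 °C, then 30 min room temperature; measured by: calcium fluorescence with Fluo-8; control set: vehicle and agonist controls; replication: n of 1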
TAAR1 ag confirm – human TAAR1 agonists, retest of hits, confirmation, Fluo-8 calcium fluorescence, CHO RD-HGA16 cells; activation, % at 3 µM; AID 651783, 2012; 82% of 2,400 active; scaled: DMSO 0%, maximal phenethylamine 100%; shares compounds with TAAR1 ag;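 active means activation above a cutoff set at the run's mean compound activation plus 3 SD, cut at about 39% in these data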
Ga16 nonsel ag – nonselective calcium mobilization agonists, CHO-Ga16 cells, counter-screen for hTAAR1 agonist project, cell-based, fluorescence, CHO-Ga16 parental line | shares compounds with TAAR1 ag | Fluo-8 calcium fluorescence; normalized to maximal ATP response, DMSO zero | activation, % at 3 µM | 50% of 2,400 active;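 active means activation above the run cutoff, the mean activation over all tested wells plus 3 SD, cut at about 12% in these data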
TAAR1 desens – TAAR1 desensitization by agonist hits, confirmation, counter-screen for TAAR1 agonist project, cell-based, fluorescence, tachyphylaxis; shares compounds with TAAR1 ag; CHO RD-HGA16 hTAAR1, Fluo-8 calcium, beta-PEA response inhibition; inhibition, % at 3 µM; 46% of 2,400 active; AID 651951, 2012;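 active means inhibition above the run cutoff, the mean inhibition of all test compounds plus 3 SD, cut at about 49% in these data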;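 further: beta-PEA stimulus applied at its EC80; loss of beta-PEA calcium signal after compound pretreatment read as receptor desensitization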
Ga16 nonsel ant – inhibition of ATP-evoked calcium response in CHO-Ga16 cells, counter-screen for TAAR1 agonist project, cell-based, fluorescence. shares compounds with TAAR1 ag. CHO-Ga16 ATP-induced calcium, Fluo-8 fluorescence. inhibition, % at 3 µM. 39% of 2,400 active;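 active means inhibition above the plate's mean compound inhibition plus 3 SD, computed per plate, cut at about 22% in these data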
Hits are given with their value; i = inactive; nt = no result given; ! = a repeat was not active. The list is not random: actives were taken first. Their share in the collection is about 4%.

SMILES	OX1R antag-1	TAAR1 ag	CHO parental Ca	OX1R antag-2	TAAR1 antagonist	TAAR1 ag confirm	Ga16 nonsel ag	TAAR1 desens	Ga16 nonsel ant
CC1CN(CC(=O)c2ccccc2Cl)CC(C)O1 (stereo not drawn)	i	85	i	i	54	106	i	i	i
CCC(=NCCc1ccccc1)c1c(O)[nH]c(=O)[nH]c1=O	i	nt	i	i	nt	nt	i	nt	i
CCCCn1c(O)c(C(C)=NCCc2ccccc2)c(=O)[nH]c1=O	i	73	i	i	i	44	i	i	i
O=[N+]([O-])c1ccc(NC2CCCC2)c2ccncc12	i	nt	i	i	nt	nt	nt	nt	nt
CC(N)Cc1ccc(O)cc1 (stereo not drawn)	nt	96	nt	nt	54!	94	i	84	i
COc1cccc(N2C(=O)/C(=C/c3ccc(C)o3)C(=O)NC2=S)c1	i	i	i	i	i	nt	nt	nt	nt
CC[C@@]1(O)C(=O)OCc2c1cc1n(c2=O)Cc2cc3ccccc3nc2-1	i	nt	i	i	nt	nt	nt	nt	nt
C[CH2][Hg][S]c1ccccc1C(=O)O	i	120	73	89	96	44	59	73	84
COC(=O)C1C(c2ccc(F)cc2)CC2CCC1N2C (stereo not drawn)	nt	i	nt	nt	i	nt	nt	nt	nt
CN(CCc1ccccc1)Cc1c[nH]c2ccccc12	i	93	i	i	84	96	i	77	i
CC(C)C(O)(C(=O)OCC1=CCN2CCC(O)C12)C(C)O (stereo not drawn)	nt	i	nt	nt	i	nt	nt	nt	nt
CCN(CC)c1ccc(/C=C2/C(=O)NC(=O)N(Cc3ccco3)C2=O)cc1	i	45	i	i	i	66	30	i	34
COC(=O)C1=C(c2ccc(OCc3ccccc3)c(F)c2)C[C@@H]2CC[C@H]1N2C	nt	i	nt	nt	i	nt	nt	nt	nt
Cc1cccc2nc(-c3ccccc3)c(-c3ccc(CN4CCC(n5c(=O)[nH]c6cc(Cl)ccc65)CC4)cc3)nc12	nt	i	nt	nt	i	nt	nt	nt	nt
CCCCCCCSc1cc(OC)c(CCNC)cc1OC	i	67	i	i	i	52	21	i	24
COC(=O)C(O)(c1ccc(NC(=O)NC2CCCCC2)cc1)C(F)(F)F (stereo not drawn)	i	i	i	i	i	nt	nt	nt	nt
CCC1(C)OC(c2ccccc2)=C/C(=C/C=C2C(=O)NC(=O)NC2=O)O1 (stereo not drawn)	nt	70	nt	nt	68	i	24	i	42
Cc1cccc(CCNCc2cc3ccc(C)cc3[nH]c2=O)c1	i	83	i	i	70	100	i	93	i
CCN(CC)Cc1c[nH]c2ccccc12	i	i	i	i	i	nt	nt	nt	nt
c1ccc(CN2Cc3ccccc3-n3nncc3C2)nc1	nt	i	nt	nt	i	nt	nt	nt	nt
CCOC(=O)C(O)(c1ccc(NC(=S)NC(=O)c2ccc(Cl)cc2Cl)cc1)C(F)(F)F (stereo not drawn)	i	78	57	71	79	74	45	93	73
CCOC(=O)C(O)(c1ccc(NC(=S)NC(=O)c2ccc(Cl)cc2Cl)c(C)c1)C(F)(F)F (stereo not drawn)	i	76	50	47	99	96	56	107	85
CCCCCSc1cc(OC)c(CCNC)cc1OC	i	i	i	i	i	nt	nt	nt	nt
